Source: ChEMBL document CHEMBL1147262, “Cytotoxic constituents of Aspergillus terreus from the rhizosphere of Opuntia versicolor of the Sonoran Desert” (J Nat Prod, 2003)
Activity calls are given as the source filed them. The calls are words filed in the database; no cut-off is given here.

Key:
SF-268 [1] = experiment: Cytotoxicity against human SF268 cells after 48 hrs by MTT assay; format: functional, cell-based; conditions: SF-268, 48 h
How it was run: (§1)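 MCF-7, NCI-H460 and SF-268 cells were exposed to serial dilutions for 48 h in RPMI 1640 with 10% fetal bovine serum. Viability was read by MTT colorimetric assay, and IC50 was taken as the concentration giving 50% inhibition of proliferation/survival.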

MCF7 [2] = experiment: Cytotoxicity against human MCF7 cells after 48 hrs by MTT assay; format: functional, cell-based; conditions: MCF7, 48 h; how it was run: as §1
NCI-H460 [3] = experiment: Cytotoxicity against human NCI-H460 cells after 48 hrs by MTT assay; format: functional, cell-based; conditions: NCI-H460, 48 h; how it was run: as §1
MCF7 [4] = experiment: Cytotoxicity against human MCF7 cells at 10 ug/mL after 48 hrs by MTT assay; format: functional, cell-based
SF-268 [5] = experiment: Cytotoxicity against human SF268 cells at 10 ug/mL after 48 hrs by MTT assay; format: functional, cell-based
NCI-H460 [6] = experiment: Cytotoxicity against human NCI-H460 cells at 10 ug/mL after 48 hrs by MTT assay; format: functional, cell-based
NCI-H460 [7] = experiment: Cell cycle arrest in human NCI-H460 cells assessed as accumulation at S phase at 3 uM by flow cytometry
NCI-H460 [8] = experiment: Cell cycle arrest in human NCI-H460 cells assessed as accumulation at G2/M phase at 3 uM by flow cytometry
NCI-H460 [9] = experiment: Cell cycle arrest in human NCI-H460 cells assessed as accumulation at G1 phase at 3 uM by flow cytometry
NCI-H460 [10] = experiment: Cell cycle arrest in human NCI-H460 cells assessed as accumulation at G2/M phase at 10 ug/mL by flow cytometry; format: functional
How it was run: (§2)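 NCI-H460 cells taken at 75-85% confluency, seeded at 2.5 × 10^5 cells per 60 mm dish and left to reattach overnight. Treated overnight in complete RPMI 1640 at 10 µg/mL final (test agents) or 0.1 µM final (positive control), with DMSO ≤0.1 vol %. Harvested by trypsin, PBS-rinsed, resuspended in Krishan's buffer, then DNA-content flow cytometry gave G1/S/G2/M percentages.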

NCI-H460 [11] = experiment: Cell cycle arrest in human NCI-H460 cells assessed as accumulation at G1 phase at 10 ug/mL by flow cytometry; format: functional; how it was run: as §2
NCI-H460 [12] = experiment: Cell cycle arrest in human NCI-H460 cells assessed as accumulation at S phase at 10 ug/mL by flow cytometry; format: functional; how it was run: as §2
NCI-H460 [13] = experiment: Cell cycle arrest in human NCI-H460 cells assessed as accumulation at G2/M phase at 0.1 uM by flow cytometry; format: functional; how it was run: as §2
NCI-H460 [14] = experiment: Cell cycle arrest in human NCI-H460 cells assessed as accumulation at G1 phase at 0.1 uM by flow cytometry; format: functional; how it was run: as §2
NCI-H460 [15] = experiment: Cell cycle arrest in human NCI-H460 cells assessed as accumulation at S phase at 0.1 uM by flow cytometry; format: functional; how it was run: as §2

Structure (SMILES) | IC50 (SF-268 [1]) [µM] | IC50 (MCF7 [2]) [µM] | IC50 (NCI-H460 [3]) [µM] | further results
COC(=O)C1(c2c[nH]c3ccccc23)C(=O)C(OC)=C(c2c[nH]c3ccccc23)C1=O (stereo unspecified) [ASTERREDIONE] | 20.7 | 25.2 | 17.4 | 
CC1C(=O)C[C@H]2[C@@H]3CC[C@H](C(=O)O)[C@]12CC3(C)C (stereo partly specified) |  |  |  | Activity (MCF7 [4]): inactive; Activity (SF-268 [5]): inactive; Activity (NCI-H460 [6]): inactive
COC1=C(c2ccccc2)C(=O)C(OC)=C(c2ccccc2)C1=O [BETULINAN A] | 28 | 8.7 | 58.4 | 
COC(=O)Nc1nc2cc(C(=O)c3cccs3)ccc2[nH]1 [NOCODAZOLE] |  |  |  | Activity (NCI-H460 [7]): 6.9%; Activity (NCI-H460 [8]): 80.1%; Activity (NCI-H460 [9]): 13%
COC1=C(c2c[nH]c3ccccc23)C(=O)C(OC)=C(c2c[nH]c3ccccc23)C1=O [ASTERRIQUINONE D] | 15.8 | 17.7 | 19.9 | 
C=C1C(=O)C[C@H]2[C@@H]3CC[C@H](C(=O)O)[C@]12CC3(C)C | 14.7 | 24.1 | 10.6 | Activity (NCI-H460 [10]): 43.7%; Activity (NCI-H460 [11]): 40.7%; Activity (NCI-H460 [12]): 16%
COC[C@H]1C(=O)C[C@H]2[C@@H]3CC[C@H](C(=O)O)[C@]12CC3(C)C | 21.4 | 20.6 | 19.4 | Activity (NCI-H460 [10]): 34.3%; Activity (NCI-H460 [11]): 44.3%; Activity (NCI-H460 [12]): 21.4%
C=CC(C)(C)c1[nH]c2ccccc2c1C1=C(OC)C(=O)C(c2c[nH]c3ccccc23)=C(OC)C1=O | 25.7 | 4.1 | 24.2 | 
CC(=O)O[C@H]1C(=O)[C@@]2(C)[C@H]([C@H](OC(=O)c3ccccc3)[C@]3(O)C[C@H](OC(=O)[C@H](O)[C@@H](NC(=O)c4ccccc4)c4ccccc4)C(C)=C1C3(C)C)[C@]1(OC(C)=O)CO[C@@H]1C[C@@H]2O [PACLITAXEL] |  | 0.0112 |  | Activity (NCI-H460 [13]): 70.5%; Activity (NCI-H460 [14]): 15.5%; Activity (NCI-H460 [15]): 14%
C=C1C(=O)C[C@H]2[C@@H]3CC[C@H](C(=O)OC)[C@]12CC3(C)C | 10.2 | 16.7 | 9.4 | 
CC1(C)C[C@]23[C@@H](C(=O)O)CC[C@H]1[C@@H]2CC(=O)[C@@H]3CO | 7.8 | 16.5 | 14.5 | 
CC1(C)C[C@]23[C@@H]4COC(=O)[C@H]2CC[C@H]1[C@@H]3CC4=O [QUADRONE] | 16.9 | 14.3 | 12.4 | Activity (NCI-H460 [10]): 54.8%; Activity (NCI-H460 [11]): 38.8%; Activity (NCI-H460 [12]): 6.3%
